Reference: PubChem BioAssay AID463184 (Molecular Libraries Program, Specialized Chemistry Center, …, 2010)
Activity calls are given as the source filed them.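 How the source made its calls: active means IC50 of 10 microM or lower; inactive means the rest.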

Target: Transitional endoplasmic reticulum ATPase (Homo sapiens) (UniProt P55072)
Assay: inhibition of purified VCP ATP hydrolysis – biochemical, dose response (AID 463184)
Conditions: purified p97 ATPase, Kinase-Glo luminescence
In short: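 Test system: human p97 ATPase enzyme. Also added: ATP substrate, added from 500 µM stock. Timing: Compound–enzyme 10 min at RT, ATP hydrolysis 30 min, 37 °C. Measured by: Kinase-Glo Plus luminescence measuring leftover ATP. Evaluation: IC50 from percent remaining activity fit. Benchmarks: DMSO wells and no-enzyme wells.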

Chain of Transitional endoplasmic reticulum ATPase (Homo sapiens) (P55072 whole entry, looked up): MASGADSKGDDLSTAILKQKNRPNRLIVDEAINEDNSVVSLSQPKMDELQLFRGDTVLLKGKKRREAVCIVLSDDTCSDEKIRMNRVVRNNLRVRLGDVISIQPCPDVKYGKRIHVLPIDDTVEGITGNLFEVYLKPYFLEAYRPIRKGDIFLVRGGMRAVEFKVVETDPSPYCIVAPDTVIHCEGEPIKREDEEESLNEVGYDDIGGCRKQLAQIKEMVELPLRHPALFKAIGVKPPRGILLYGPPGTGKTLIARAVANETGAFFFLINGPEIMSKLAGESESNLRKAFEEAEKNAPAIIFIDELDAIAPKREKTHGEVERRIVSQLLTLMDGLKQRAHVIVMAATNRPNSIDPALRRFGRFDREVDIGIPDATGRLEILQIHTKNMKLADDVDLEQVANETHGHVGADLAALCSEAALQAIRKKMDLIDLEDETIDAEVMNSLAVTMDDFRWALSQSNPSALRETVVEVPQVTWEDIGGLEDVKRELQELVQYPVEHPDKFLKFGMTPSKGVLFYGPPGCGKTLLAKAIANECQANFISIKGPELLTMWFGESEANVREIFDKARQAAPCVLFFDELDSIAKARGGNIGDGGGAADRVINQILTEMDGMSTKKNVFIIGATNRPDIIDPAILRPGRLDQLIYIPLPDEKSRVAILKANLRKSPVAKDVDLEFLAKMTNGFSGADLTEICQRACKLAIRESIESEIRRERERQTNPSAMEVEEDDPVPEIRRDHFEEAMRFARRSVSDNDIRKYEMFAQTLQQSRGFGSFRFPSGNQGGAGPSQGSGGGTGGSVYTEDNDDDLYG

Row | Compound | IC50
1 | CC(C)c1ccc(Nc2nc(N)nc(CCl)n2)cc1 | inactive
2 | Cc1cccc(CNc2nc(NCc3ccccc3)c3ccccc3n2)c1 | 2.3 µM
3 | Fc1ccc(CNc2nc(NCc3ccccc3)c3ccccc3n2)cc1 | 2.6 µM
4 | Fc1ccccc1CNc1nc(NCc2ccccc2)c2ccccc2n1 | 2.9 µM
5 | FC(F)(F)c1ccc(CNc2nc(NCc3ccccc3)c3ccccc3n2)cc1 | 2.6 µM
6 | Cc1ccc(CNc2nc(NCc3ccccc3)c3ccccc3n2)cc1 | 3 µM
7 | Cc1c(Cl)cccc1Nc1nc(N)nc(CCl)n1 | inactive
8 | Nc1nc(CCl)nc(Nc2ccc(Oc3ccccc3)cc2)n1 | inactive
9 | Clc1ccccc1CNc1nc(NCc2ccccc2)c2ccccc2n1 | 5.3 µM
10 | Fc1cccc(CNc2nc(NCc3ccccc3)c3ccccc3n2)c1 | 3.1 µM
11 | Brc1cccc(CNc2nc(NCc3ccccc3)c3ccccc3n2)c1 | 3.7 µM
12 | c1ccc(CNc2nc(NCc3ccccc3)c3ccccc3n2)cc1 | 1.6 µM
13 | Clc1cccc(CNc2nc(NCc3ccccc3)c3ccccc3n2)c1 | 2.7 µM
14 | N#C/C(=C(\O)COC(=O)CNc1ccc(C(F)(F)F)cc1[N+](=O)[O-])c1nc2ccccc2[nH]1 | inactive
15 | FC(F)(F)c1cc(CNc2nc(NCc3ccccc3)c3ccccc3n2)ccc1Cl | 4.7 µM
16 | COc1ccc(CNc2nc(NCc3ccccc3)c3ccccc3n2)cc1 | 3 µM
17 | Nc1nc(CCl)nc(Nc2ccc(Cl)c(Cl)c2)n1 | inactive
18 | Cc1ccccc1CNc1nc(NCc2ccccc2)c2ccccc2n1 | 2.7 µM
19 | COc1ccccc1CNc1nc(NCc2ccccc2)c2ccccc2n1 | 3.6 µM
20 | N#C/C(=C(\O)COC(=O)C1COc2ccccc2O1)c1nc2ccccc2[nH]1 (stereo not drawn) | inactive
21 | CCc1nc2ccccc2n1CC(=O)OC/C(O)=C(/C#N)c1nc2ccccc2[nH]1 | inactive
22 | Clc1ccc(CNc2nc(NCc3ccccc3)c3ccccc3n2)cc1 | 3.1 µM
23 | Nc1nc(CCl)nc(N(c2ccccc2)c2ccccc2)n1 | inactive
24 | N#C/C(=C(\O)COC(=O)CCC(=O)c1ccc2c(c1)OCCO2)c1nc2ccccc2[nH]1 | 10 µM
25 | Brc1ccc(CNc2nc(NCc3ccccc3)c3ccccc3n2)cc1 | 4.3 µM
26 | COc1cccc(CNc2nc(NCc3ccccc3)c3ccccc3n2)c1 | 4.5 µM
27 | Clc1ccc(CNc2nc(NCc3ccccc3)c3ccccc3n2)cc1Cl | 3 µM
28 | Brc1ccccc1CNc1nc(NCc2ccccc2)c2ccccc2n1 | 2 µM
